Screening results from PubChem.
Only some compounds are listed: those with a hit (about 12% of all), similar ones and a draw of the others.
WT yeast gro inh: growth inhibition of WT yeast, mitochondrial fusion screen; mitochondrial fusion phenotypic screen, WT strain; inhibition, % at 10 µM; hit rate 2.1% among 190,000; AID 1362; in the data active = inhibition above about 58%; tested in S. cerevisiae
ABCB1 inh: blocks JC-1 efflux by human ABCB1 transporter; CCRF-Adr cells, flow cytometry; inhibition, % at 6.6 µM; hit rate 0.067% among 190,000; AID 1326; in the data active = inhibition above about 40%;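 also: 0% = vehicle and 100% = reference inhibitor; higher value means more JC-1 retained so stronger ABCB1 efflux block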
ABCG2 inh: blocks JC-1 efflux by human ABCG2 transporter; Q9UNQ0; IgMXP3 cells, flow cytometry; inhibition, % at 6.6 µM; hit rate 0.1% among 190,000;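 active = inhibition above 80%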;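 also: 0% = DMSO and 100% = nicardipine control wells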
Target sequence (Q9UNQ0 whole entry, looked up): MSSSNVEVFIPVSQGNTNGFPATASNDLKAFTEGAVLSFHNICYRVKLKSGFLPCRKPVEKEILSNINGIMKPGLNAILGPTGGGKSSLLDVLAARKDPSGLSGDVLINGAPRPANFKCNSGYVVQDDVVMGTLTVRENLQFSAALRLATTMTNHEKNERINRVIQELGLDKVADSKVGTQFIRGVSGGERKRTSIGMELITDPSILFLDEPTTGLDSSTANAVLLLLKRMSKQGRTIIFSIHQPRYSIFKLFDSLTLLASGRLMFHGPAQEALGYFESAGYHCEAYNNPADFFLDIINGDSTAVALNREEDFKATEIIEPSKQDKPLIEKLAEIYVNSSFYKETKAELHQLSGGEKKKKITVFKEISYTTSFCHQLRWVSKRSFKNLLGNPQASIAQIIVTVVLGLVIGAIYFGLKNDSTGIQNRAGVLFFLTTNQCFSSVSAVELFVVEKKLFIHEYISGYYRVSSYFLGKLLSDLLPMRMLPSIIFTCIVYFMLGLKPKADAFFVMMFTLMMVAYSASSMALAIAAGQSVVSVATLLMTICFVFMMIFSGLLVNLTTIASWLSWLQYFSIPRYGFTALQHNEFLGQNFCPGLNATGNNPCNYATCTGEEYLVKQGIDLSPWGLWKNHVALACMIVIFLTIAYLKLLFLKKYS
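Times: 10 min at 25 °C | Test system: Two drug-resistant human cell lines, ABCG2 and ABCB1 | Quantity: 3 million cells/mL final, two lines in 1:1 ratio | Signal: Flow cytometry, 530 nm JC-1 signal | Dosing: Compound at 6.6 µM | Controls: Nicardipine and DMSO wells | Reagent: JC-1 as fluorescent efflux pump substrate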
RAM inhibit: blocks the yeast RAM network; S. cerevisiae dse1pr::URA3 reporter, 5-FOA growth OD615, 2 d; analog-sensitive cbk1-as2 kinase mutant strain; inhibition, % at 50 µM; hit rate 1.8% among 190,000; AID 868;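 active = inhibition above a set limit, 3 SD over mean compound inhibition, cut at about 8.4% in these data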;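 also: 0% = DMSO-only wells with no growth and 100% = 10 µM 1-NA-PP1 full growth; inhibition rescues growth on 5-FOA so higher OD means more RAM inhibition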
Lmaj promast: reduces viability of Leishmania major promastigotes. hit rate 9% among 200,000. AID 1063. inhibition, % at 10 µM. resazurin fluorescence viability; in the data active = inhibition above about 50%;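 also: promastigotes grown with compound for 44 hours at 28 °C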
Starred values were filed as active, the others as inactive; . = not tested or not shown.

SMILES	WT yeast gro inh	ABCB1 inh	ABCG2 inh	RAM inhibit	Lmaj promast
COc1ccc(C(=O)N[C@H](C(=O)OCc2cc(=O)oc3cc(C)ccc23)C(C)C)cc1	2.3	-4.5	-9.3	3.1	14.6
Cc1ccc(S(=O)(=O)N(c2nc(N(C)C)nc(N(C)C)n2)n2cnnc2)cc1	14.2	0.6	0.0	1.9	-6.4
O=C(Nc1nc(-c2ccccc2)cs1)C1CCCN(S(=O)(=O)c2cccc([N+](=O)[O-])c2)C1 (stereo not given)	-1.9	0.7	2.4	3.4	92.7*
CC1=C(C(=O)OCC2CCCO2)C(c2ccc(F)cc2)NC(=O)N1 (stereo not given)	1.6	0.2	0.9	3.1	-8.3
Cc1ccc(NC(=O)CNc2ccc(OC(C)C)cc2)c(C)c1	9.4	0.2	0.0	2.1	21.0
COc1ccc(NC(=O)Cn2nnc(-c3ccccc3NS(=O)(=O)c3ccccc3)n2)cc1	13.5	-0.4	-2.3	5.8	43.7
CC1(C)CC(CCNS(=O)(=O)c2ccccc2)(c2ccccc2)CCO1 (stereo not given)	0.4	0.4	-1.1	0.0	99.6*
Cc1ccccc1N=C(NOCc1ccccc1)c1nonc1N	32.2	0.9	21.3	2.0	18.7
CC(C)C1C(C#N)=C(N)Oc2n[nH]c(-c3cccs3)c21 (stereo not given)	22.4	0.2	2.3	1.9	8.8
CCc1ccc(C(=O)OCC(=O)c2c(N)n(CC(C)C)c(=O)n(C)c2=O)cc1	13.5	0.1	-0.7	0.7	-3.5
CC(Cc1cccs1)NC(=O)Nc1cccc(Cl)c1 (stereo not given)	13.4	0.4	11.7	3.0	68.4*
CNS(=O)(=O)c1cccc(C(=O)OCC(=O)Nc2ccc(-c3nc4ccc(C)cc4s3)cc2)c1	9.4	-0.2	2.9	11.3*	-4.2
CCNc1ccc(S(=O)(=O)N(C)C)cc1NCC(=O)Nc1ccc(Br)cc1F	-5.1	0.3	4.4	3.1	71.5*
COc1ccc(NC(=O)Cc2c(SC)c3ccccc3n2Cc2ccccc2)cc1	9.6	1.5	8.9	1.4	-4.1
O=C(CC1NC(=O)NC1=O)Nc1ccc(Cl)cc1 (stereo not given)	-26.3	0.3	0.4	0.7	-1.7
CC(=O)Oc1ccccc1N(C(C)=O)S(=O)(=O)c1cccc([N+](=O)[O-])c1	7.2	0.7	9.2	-0.1	5.2
CCCCCCCC(O)CC(CC1CCCCC1)C(=O)NN (stereo not given)	14.6	0.8	5.8	0.4	7.1
CC(NCc1ccncc1)C12CC3CC(CC(C3)C1)C2 (stereo not given)	3.2	0.2	0.1	0.0	68.5*
COc1cccc(N/C(SCc2cccc([N+](=O)[O-])c2)=C(/C#N)C(N)=O)c1	7.6	2.0	6.7	8.5*	94.5*
COc1ccc(Nc2nnc(SCC(=O)c3cc(C)n(CC4CCCO4)c3C)s2)cc1 (stereo not given)	-0.5	0.2	3.2	2.6	50.1*
CN(C)CCCNc1oc(-c2ccc(Cl)cc2)nc1C#N	4.1	0.1	14.3	1.8	82.9*
O=C(CSc1ncnc2sc(-c3ccccc3)cc12)NC1CCS(=O)(=O)C1 (stereo not given)	-10.2	1.1	8.3	6.0	6.3
COc1ccc(-c2cc(-c3ccccc3)c(C#N)c(S(C)=O)n2)cc1 (stereo not given)	3.1	0.7	7.0	1.4	100.4*
CCOC(=O)c1cnc2ccc(OCC)cc2c1NCCN1CCOCC1	6.6	4.1	38.3	1.4	55.5*
Cc1cc(SCC(=O)Nc2c(C)n(C)n(-c3ccccc3)c2=O)n2c(nc3ccccc32)c1C#N	.	.	.	.	86.7*
SMILES	WT yeast gro inh	ABCB1 inh	ABCG2 inh	RAM inhibit	Lmaj promast
COc1ccccc1Nc1nc(N)nc(-c2oc3ccccc3c2C)n1	-1.5	0.5	2.0	9.8*	-5.4
CCn1ncc(NC(=S)NCCc2ccc(OC)c(OC)c2)c1C(N)=O	-0.2	0.7	9.3	-0.1	-6.0
Cc1ccc(S(=O)(=O)N2CCN(C3CC(=O)N(Cc4ccccc4)C3=O)CC2)cc1C (stereo not given)	13.2	0.0	-0.1	2.3	92.7*
O=C1c2cccc3cc([N+](=O)[O-])cc(c23)C(=O)N1c1ccccc1O	-2.3	1.0	6.8	0.8	98.2*
CCc1cc(=O)[nH]c(SCCC(F)=C(F)F)n1	-3.9	0.8	6.9	2.6	-1.0
CCOc1ccc(-c2cc(C(=O)NCCCN3CCN(CC)CC3)c3ccccc3n2)cc1	11.1	1.1	1.7	-1.2	25.3
CC(=O)OC1CCC2(C)C(COc3ccc4ccc(=O)oc4c3)C(C)(O)CCC2C1(C)C (stereo not given)	13.1	4.1	34.1	6.8	99.3*
COc1ccc(Nc2ccnc3ccccc23)cc1	-1.0	3.6	34.8	1.3	100.6*
CN(C)S(=O)(=O)c1cccc(NC(=O)COC(=O)c2cn(-c3ccccc3)nc2-c2ccccc2)c1	1.9	-0.4	-1.5	9.1*	17.3
CC(C)Oc1ccc(CNC2CCOC(C)(C)C2)cc1 (stereo not given)	25.9	0.5	2.3	-0.2	86.3*
CCOC(=O)c1c(C)n(C)c2ccc(O)c(CN3CCN(C)CC3)c12	-9.5	1.1	5.6	0.2	-3.3
